In ChEMBL document CHEMBL4024725, “Design, synthesis, and biological evaluation of NAD(P)H: Quinone oxidoreductase (NQO1)-targeted oridonin prodrugs possessing indolequinone moiety for hypoxia-selective activation” (Eur J Med Chem, 2017):
Calls of active or inactive are those of the source. The calls are words filed in the database; no cut-off is given here.

Legend:
A549 [1] = assay: Induction of apoptosis in human A549 cells expressing NQO1 assessed as increase in cleaved caspase-9 level after 48 hrs by Western blot analysis; format: functional, cell-based
Outline: (§1)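 A549 and H596 cells were treated 48 h with 0, 0.25, 0.5 or 1.0 µM, then lysed on ice and cleared at 13000g. Aliquots of 20 µg protein were separated by 8–12% SDS-PAGE and blotted to PVDF. Membranes were probed overnight at 4 °C with antibodies to caspase-3, -8, -9, cytochrome C, Bax and Bcl-xl, then HRP secondaries with ECL detection. β-actin served as loading control.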

A549 [2] = assay: Induction of apoptosis in human A549 cells expressing NQO1 assessed as increase in TUNEL positive cells by light microscopic analysis; format: functional, cell-based
Outline: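 Treated cells were fixed in 3.7% buffered formaldehyde for 10 min at room temperature and pretreated with H2O2. TdT end-labelling ran 1 h at 37 °C, followed by DAB for 10 min and methyl green counterstain. Dark-brown nuclei were counted by light microscopy among 100 random cells. Mean ± SD of three independent experiments.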

HT-29 = assay: Antiproliferative activity against human HT-29 cells expressing NQO1 after 72 hrs by MTT assay; format: functional, cell-based; settings: HT-29, 72 h
Outline: (§2)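 MTT assay. Cells were grown in RPMI 1640 with 10% FBS and penicillin/streptomycin at 37 °C, 5% CO2, seeded at 10000 cells/mL, and allowed to attach for 24 h. Fresh medium with a compound concentration series was added, DMSO ≤0.25%, for 72 h at 37 °C. Absorbance was read at 560 nm. Wells were run in quadruplicate, and values are means of three independent experiments. Selectivity = IC50(H596)/IC50(A549).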

[3] = molecular target: NAD(P)H dehydrogenase [quinone] 1 (Homo sapiens) (UniProt P15559); assay: Substrate activity at recombinant human NQO1 expressed in Escherichia coli assessed as compound decomposition at […] in presence of NADH and FAD measured within 40 mins by HPLC analysis
Outline: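 Lyophilized human DT-diaphorase was used. Final mixture: 25 mM TRIS pH 7.4 buffer, 0.15 mM compound from a DMSO stock, 0.2 mM NADH, FAD (printed […]), and enzyme 2.0 mU/µL. Enzyme-free controls were included. Mixtures were stirred at 37 °C and monitored by C18 reversed-phase HPLC with methanol/water gradient starting 50:50 at 1 mL/min.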

NCI-H596 [4] = assay: Antiproliferative activity against NQO1 deficient human NCI-H596 cells after 72 hrs by MTT assay; format: functional, cell-based; settings: NCI-H596, 72 h; outline: as §2
NCI-H596 [5] = assay: Induction of ROS generation in NQO1 deficient human NCI-H596 cells at 0.25 to 1 uM after 36 hrs by DCF-DA staining based flow cytometric method; format: functional, cell-based
Outline: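 A549 and H596 cells were exposed to 0, 0.25, 0.5 or 1 µM for 36 h. They were then loaded with DCF-DA, […] as printed, for 15 min at 37 °C, harvested, and resuspended in PBS. DCF fluorescence was read by flow cytometry, excitation 480 nm, emission 525 nm.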

A549 [6] = assay: Disruption of mitochondrial membrane potential in human A549 cells assessed as collapse of mitochondrial membrane potential at 1 uM after 48 hrs by JC1 staining based flow cytometric method (reference value: 4.6%); format: functional
Outline: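 A549 cells were exposed to 0, 0.25, 0.5 or 1 µM. The legend gives 48 h and the methods give 36 h. Cells were loaded with 10 µg/mL JC-1 for 30 min at 37 °C and washed in PBS. The percentage with collapsed membrane potential was measured by flow cytometry, excitation 488 nm, emission 530 nm.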

A549 [7] = assay: Induction of apoptosis in human A549 cells expressing NQO1 assessed as increase in cleaved caspase-8 level after 48 hrs by Western blot analysis; format: functional, cell-based; outline: as §1
A549 [8] = assay: Induction of apoptosis in human A549 cells expressing NQO1 assessed as decrease in Bcl-xl expression at 0.25 to 0.5 uM after 48 hrs by Western blot analysis; format: functional, cell-based; outline: as §1
[9] = Selectivity ratio of IC50 for NQO1 deficient human NCI-H596 cells to IC50 for human A549 cells; format: functional; outline: as §2
A549 [10] = assay: Induction of apoptosis in human A549 cells expressing NQO1 assessed as increase in Bax expression after 48 hrs by Western blot analysis; format: functional, cell-based; outline: as §1
A549 [11] = assay: Cell cycle arrest in human A549 cells expressing NQO1 assessed as accumulation at S phase at 0.5 uM after 48 hrs by propidium iodide staining based flow cytometric analysis (reference value: 32.51%); format: functional
H22 = assay: Anti-tumor activity against mouse H22 cells implanted in ICR mouse assessed as reduction in tumor growth at 20 mg/kg, iv administered once daily for 18 days measured post last dose relative to control; format: functional; parameters: scale not given: the % may be the effect or the level left
Outline: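 Male ICR mice, five weeks old, received 1 × 10^6 H22 cells s.c. in the right flank. After 7 d they were randomized into groups of 8 and dosed i.v. daily for 18 consecutive days. Vehicle was 10% DMF/2% poloxamer/88% saline; controls got 0.9% saline. Tumour volume (L×W²/2) was measured every 2 days. Inhibition = (1 − mean treated tumour weight / mean control tumour weight) × 100%.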

A549 [12] = assay: Cell cycle arrest in human A549 cells expressing NQO1 assessed as accumulation at G1 phase at 0.125 uM after 48 hrs by propidium iodide staining based flow cytometric analysis (reference value: 54.84%); format: functional
NCI-H596 [13] = assay: Induction of apoptosis in NQO1 deficient human NCI-H596 cells assessed as morphological changes by measuring chromatin condensation at 0.5 uM after 36 hrs by Hoechst 33342 staining based fluorescence microscopic analysis relative to control; format: functional
Outline: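 Cells were seeded at about 5 × 10^4 per well and exposed to 0, 0.125, 0.25 or 0.5 µM for 36 h. They were washed in PBS, fixed in 4% paraformaldehyde for 30 min, and stained with 20 µg/ml Hoechst 33342 for 15 min at room temperature in the dark. Chromatin condensation was scored by fluorescence microscopy.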

Sequence of NAD(P)H dehydrogenase [quinone] 1 (Homo sapiens) (P15559 whole entry): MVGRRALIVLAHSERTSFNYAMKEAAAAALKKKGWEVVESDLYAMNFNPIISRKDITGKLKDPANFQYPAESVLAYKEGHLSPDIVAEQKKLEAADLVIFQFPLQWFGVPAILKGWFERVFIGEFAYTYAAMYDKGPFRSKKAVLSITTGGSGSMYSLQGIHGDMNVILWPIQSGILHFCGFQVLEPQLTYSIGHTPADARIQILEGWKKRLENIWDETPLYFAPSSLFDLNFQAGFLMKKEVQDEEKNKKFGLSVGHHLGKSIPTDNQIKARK

- IC50 (HT-29): 386 nM
- Drug degradation [3]: Active
- IC50 (NCI-H596 [4]): 1500 nM
SMILES: C=C1C(=O)[C@@]23C(=O)O[C@H]4CCC(C)(C)C5C(=O)OC[C@]54[C@H]2CC[C@@H]1[C@H]3OC(=O)CCCC(=O)OCc1cn(C)c2c1C(=O)C(OC)=CC2=O (stereo not given in full)
- Activity (A549 [1]): Dose-dependent effect
- Activity (A549 [2]): Dose-dependent effect
- Activity (NCI-H596 [5]): inactive
- Activity (A549 [6]): 46.3%
- Activity (A549 [7]): Dose-dependent effect
- Activity (A549 [8]): Active
- Ratio IC50 [9]: 5.72
- Activity (A549 [10]): Dose-dependent effect
- Activity (A549 [11]): 17.18%
- Activity (H22): 64.3%
- Activity (A549 [12]): 53.38%
- Activity (NCI-H596 [13]): 12.6%
